Source: ChEMBL document CHEMBL3351225, “Design, synthesis, and structure-activity and structure-pharmacokinetic relationship studies of novel [6,6,5] tricyclic fused oxazolidinones leading to the discovery of a potent, selective, and orally bioavailable FXa inhibitor” (J Med Chem, 2014)
pIC50: −log10 of the molar value.

Legend:
[1] = Elimination half life in Beagle dog at 0.5 mg/kg, iv; type: ADME, organism-based, Canis lupus familiaris; parameters: dose 0.5 mg/kg, route intravenous; conditions: in vivo
Outline: (§1)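 Male dogs, three per group. Dosed orally at 1 mg/kg or by intravenous infusion at 0.5 mg/kg. Vehicle was 5% DMSO + 5% Tween-80 in 90% saline, or 10% DMSO + 10% Tween-80 + 80% PEG400 for the reference drug. Foreleg blood samples were quantified by LC-MS. Parameters came from noncompartmental analysis of mean plasma concentrations.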

Cytochrome P450 1A2 = molecular target: T1, Cytochrome P450 1A2 (Homo sapiens, UniProt P05177); assay: Inhibition of CYP1A2 (unknown origin); type: ADME
T1 sequence (P05177 whole entry): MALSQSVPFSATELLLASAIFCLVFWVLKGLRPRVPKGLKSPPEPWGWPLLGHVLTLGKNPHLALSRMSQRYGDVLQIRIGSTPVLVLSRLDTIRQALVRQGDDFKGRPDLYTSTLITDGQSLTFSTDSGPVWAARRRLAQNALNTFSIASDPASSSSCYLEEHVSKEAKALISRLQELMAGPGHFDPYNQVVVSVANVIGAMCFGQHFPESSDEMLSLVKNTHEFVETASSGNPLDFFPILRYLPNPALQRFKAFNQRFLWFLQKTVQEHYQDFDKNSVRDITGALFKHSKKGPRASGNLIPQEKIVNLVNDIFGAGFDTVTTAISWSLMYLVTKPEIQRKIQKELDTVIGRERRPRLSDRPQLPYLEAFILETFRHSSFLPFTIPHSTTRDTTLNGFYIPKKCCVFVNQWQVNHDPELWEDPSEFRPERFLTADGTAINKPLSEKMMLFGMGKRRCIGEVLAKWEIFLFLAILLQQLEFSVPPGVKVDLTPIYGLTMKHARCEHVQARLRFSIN

[2] = Oral bioavailability in Beagle dog at 1 mg/kg; type: ADME, organism-based, Canis lupus familiaris; conditions: in vivo; outline: as §1
Rattus norvegicus [3] = assay: Toxicity in rat assessed as induction of body weight changes at 100 mg/kg, po dosed once daily for 2 weeks; type: organism-based; parameters: dose 100 mg/kg, route oral; conditions: in vivo, 336 h
Outline: (§2)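 Subacute toxicity in rats: oral dosing once daily for 2 weeks at 50 mg/kg (medium) or 100 mg/kg (high). Behavior, body weight, food intake, organ coefficients and survival rate were monitored.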

[4] = Tmax in Beagle dog at 1 mg/kg, po; type: ADME, organism-based, Canis lupus familiaris; parameters: dose 1 mg/kg, route oral; conditions: in vivo; outline: as §1
Prothrombin = Prothrombin (Homo sapiens, UniProt P00734); assay: Inhibition of human factor 2a using L-pyro-Glu-Pro-ArgpNA, S-2366 chromogenic substrate
Outline: (§3)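 Human enzyme and inhibitor were premixed and preincubated, then the chromogenic substrate was added. Substrate levels: 300 μM S-2765 (FXa, trypsin); 200 μM S-2366 (FIIa); 2 mM S-2366 (FVIIa, FXIa). pNA release was monitored continuously at 405 nm for 20 min at 37 °C. IC50 was obtained by nonlinear regression.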

Plasma [5] = assay: Anticoagulant activity in citrated rabbit plasma assessed as activated partial thromboplastin time preincubated for 10 mins at 37 degC by coagulometry; type: functional, Oryctolagus cuniculus
Outline: (§4)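 Test compound or DMSO added to citrated rabbit plasma (3.8% sodium citrate, 10:90 v/v) and preincubated 10 min at 37 °C. PT and aPTT clotting times measured on a coagulometer with commercial kits. Activity expressed as the concentration needed to double plasma clotting time (CT2, μM).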

Rattus norvegicus [6] = assay: Toxicity in rat assessed as survival rate changes at 50 mg/kg, po dosed once daily for 2 weeks; type: organism-based; parameters: dose 50 mg/kg, route oral; conditions: in vivo, 336 h; outline: as §2
[7] = AUC (0 to infinity) in Beagle dog at 1 mg/kg, po; type: ADME, organism-based, Canis lupus familiaris; parameters: time infinity, dose 1 mg/kg, route oral; conditions: plasma; outline: as §1
Salmonella typhimurium = assay: Genotoxicity in Salmonella typhimurium by Ames test; type: toxicity, organism-based; conditions: salmonella enterica subsp. enterica serovar typhimurium
Coagulation factor VII = molecular target: T2, Coagulation factor VII (Homo sapiens, UniProt P08709); assay: Inhibition of human factor 7a using S-2366 chromogenic substrate; outline: as §3
T2 sequence (P08709 whole entry): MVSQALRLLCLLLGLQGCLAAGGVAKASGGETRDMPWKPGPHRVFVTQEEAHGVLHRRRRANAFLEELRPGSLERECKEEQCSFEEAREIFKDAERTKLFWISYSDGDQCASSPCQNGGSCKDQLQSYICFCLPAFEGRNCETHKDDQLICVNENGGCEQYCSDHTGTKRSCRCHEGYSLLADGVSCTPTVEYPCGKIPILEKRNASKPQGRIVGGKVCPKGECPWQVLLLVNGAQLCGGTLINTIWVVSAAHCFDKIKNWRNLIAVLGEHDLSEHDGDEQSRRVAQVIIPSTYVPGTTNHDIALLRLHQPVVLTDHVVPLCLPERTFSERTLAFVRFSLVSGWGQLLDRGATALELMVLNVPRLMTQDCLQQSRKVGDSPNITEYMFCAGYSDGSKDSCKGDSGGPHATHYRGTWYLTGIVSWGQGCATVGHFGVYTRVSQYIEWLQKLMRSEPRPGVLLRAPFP

Cytochrome P450 2D6 = Cytochrome P450 2D6 (Homo sapiens, UniProt P10635); assay: Inhibition of CYP2D6 (unknown origin); type: ADME
Chain of Cytochrome P450 2D6 (P10635 whole entry): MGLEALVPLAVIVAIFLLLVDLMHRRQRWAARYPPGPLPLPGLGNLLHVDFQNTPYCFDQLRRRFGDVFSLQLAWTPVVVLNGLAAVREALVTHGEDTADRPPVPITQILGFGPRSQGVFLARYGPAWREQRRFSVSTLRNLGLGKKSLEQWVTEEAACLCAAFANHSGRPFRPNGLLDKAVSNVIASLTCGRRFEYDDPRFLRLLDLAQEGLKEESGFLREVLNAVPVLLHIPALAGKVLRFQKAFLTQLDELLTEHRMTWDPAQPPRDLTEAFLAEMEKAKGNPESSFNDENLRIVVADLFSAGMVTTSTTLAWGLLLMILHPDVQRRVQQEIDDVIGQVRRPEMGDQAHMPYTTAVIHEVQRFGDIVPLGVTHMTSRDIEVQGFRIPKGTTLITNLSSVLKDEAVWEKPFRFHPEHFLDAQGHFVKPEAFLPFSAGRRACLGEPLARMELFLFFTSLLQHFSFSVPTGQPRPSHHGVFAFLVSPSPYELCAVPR

Rattus norvegicus [8] = assay: Toxicity in rat assessed as induction of behavioral changes at 100 mg/kg, po dosed once daily for 2 weeks; type: organism-based; parameters: dose 100 mg/kg, route oral; conditions: in vivo, 336 h; outline: as §2
V79 = assay: Toxicity in Chinese hamster V79 cells by micronucleus Assay; type: cell-based, Cricetulus griseus
Rattus norvegicus [9] = assay: Toxicity in rat assessed as induction of food intake changes at 50 mg/kg, po dosed once daily for 2 weeks; type: organism-based; parameters: dose 50 mg/kg, route oral; conditions: in vivo, 336 h; outline: as §2
Rattus norvegicus [10] = assay: Toxicity in rat assessed as induction of organ coefficients changes at 50 mg/kg, po dosed once daily for 2 weeks; type: organism-based; parameters: dose 50 mg/kg, route oral; conditions: in vivo, 336 h; outline: as §2
Rattus norvegicus [11] = assay: Toxicity in rat assessed as survival rate changes at 100 mg/kg, po dosed once daily for 2 weeks; type: organism-based; parameters: dose 100 mg/kg, route oral; conditions: in vivo, 336 h; outline: as §2
Rattus norvegicus [12] = assay: Antithrombotic activity in rat model of FeCl3-induced venous thrombosis assessed as reduction in thrombus formation dosed orally 60 mins before thrombus formation; conditions: po
Cytochrome P450 2C9 = Cytochrome P450 2C9 (Homo sapiens, UniProt P11712); assay: Inhibition of CYP2C9 (unknown origin); type: ADME
Chain of Cytochrome P450 2C9 (P11712 whole entry): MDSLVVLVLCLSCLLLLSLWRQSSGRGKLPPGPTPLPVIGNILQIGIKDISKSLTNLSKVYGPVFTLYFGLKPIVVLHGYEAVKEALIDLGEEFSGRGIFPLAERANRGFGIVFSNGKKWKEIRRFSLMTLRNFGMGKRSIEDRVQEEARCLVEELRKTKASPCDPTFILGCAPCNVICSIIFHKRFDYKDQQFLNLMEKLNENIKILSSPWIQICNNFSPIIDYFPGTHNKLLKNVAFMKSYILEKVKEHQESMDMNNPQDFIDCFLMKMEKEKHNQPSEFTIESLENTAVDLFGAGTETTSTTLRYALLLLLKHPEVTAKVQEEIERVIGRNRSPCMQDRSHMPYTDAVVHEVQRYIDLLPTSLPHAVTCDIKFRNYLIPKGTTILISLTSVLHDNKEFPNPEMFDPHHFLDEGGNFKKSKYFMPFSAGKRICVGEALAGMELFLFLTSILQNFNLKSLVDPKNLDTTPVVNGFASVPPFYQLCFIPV

Plasma [13] = assay: Anticoagulant activity in citrated rabbit plasma assessed as drug concentration required to double plasma clotting time preincubated for 10 mins at 37 degC by coagulometry; type: functional, Oryctolagus cuniculus; outline: as §4
[14] = AUC (0 to infinity) in Beagle dog at 0.5 mg/kg, iv; type: ADME, organism-based, Canis lupus familiaris; parameters: time infinity, dose 0.5 mg/kg, route intravenous; conditions: plasma; outline: as §1
Coagulation factor X = Coagulation factor X (Homo sapiens, UniProt P00742); assay: Inhibition of human factor 10a using N-Z-D-Arg-Gly-Arg-pNA, S-2765 chromogenic substrate
Chain of Coagulation factor X (P00742 41-179 limits assumed): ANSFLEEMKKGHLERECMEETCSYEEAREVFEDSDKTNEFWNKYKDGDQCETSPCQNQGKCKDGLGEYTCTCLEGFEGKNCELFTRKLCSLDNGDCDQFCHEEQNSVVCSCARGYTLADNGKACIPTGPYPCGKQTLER
Chain of Coagulation factor X (P00742 235-488 limits assumed): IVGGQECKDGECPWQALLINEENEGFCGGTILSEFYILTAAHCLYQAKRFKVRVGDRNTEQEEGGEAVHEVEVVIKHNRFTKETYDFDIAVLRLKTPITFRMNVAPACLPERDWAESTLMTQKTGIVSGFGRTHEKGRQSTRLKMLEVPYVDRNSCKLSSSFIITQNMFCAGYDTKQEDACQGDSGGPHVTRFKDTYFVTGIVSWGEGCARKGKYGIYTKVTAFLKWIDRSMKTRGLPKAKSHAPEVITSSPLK

Cytochrome P450 2C19 = Cytochrome P450 2C19 (Homo sapiens, UniProt P33261); assay: Inhibition of CYP2C19 (unknown origin); type: ADME
Chain of Cytochrome P450 2C19 (P33261 whole entry): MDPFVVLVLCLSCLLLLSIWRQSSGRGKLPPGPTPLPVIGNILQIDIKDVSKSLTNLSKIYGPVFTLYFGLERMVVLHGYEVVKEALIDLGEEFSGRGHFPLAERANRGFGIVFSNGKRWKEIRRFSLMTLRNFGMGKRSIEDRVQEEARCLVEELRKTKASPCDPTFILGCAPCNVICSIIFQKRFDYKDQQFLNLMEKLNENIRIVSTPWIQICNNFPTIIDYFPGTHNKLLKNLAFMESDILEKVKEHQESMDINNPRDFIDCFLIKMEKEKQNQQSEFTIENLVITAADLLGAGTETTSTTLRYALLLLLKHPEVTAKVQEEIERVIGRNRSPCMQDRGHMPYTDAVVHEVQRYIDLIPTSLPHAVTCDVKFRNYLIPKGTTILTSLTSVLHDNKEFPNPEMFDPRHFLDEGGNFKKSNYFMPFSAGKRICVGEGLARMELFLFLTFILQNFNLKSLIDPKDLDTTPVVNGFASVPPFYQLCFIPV

Rattus norvegicus [15] = assay: Induction of tail bleeding in rat assessed as prolongation of bleeding time dosed orally 60 mins before surgery; type: organism-based; conditions: in vivo, po, 1 h
Outline: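 Anesthetized rats were dosed orally with compound suspended in 0.5% CMC-Na, or vehicle, 60 min before the tail was transected 4 mm from the tip. The tail was immersed vertically in saline at 37 °C. Bleeding time was taken as the point when flow ceased for >30 s, with a 30 min maximum.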

Trypsin = Trypsin (Homo sapiens, UniProt P07477+P07478+P35030); assay: Inhibition of human trypsin using N-Z-D-Arg-Gly-Arg-pNA, S-2765 chromogenic substrate; type: protein assay; outline: as §3

O=C(NC[C@@H]1OC(=O)N2c3ccc(N4CCOCC4=O)cc3OC[C@@H]12)c1ccc(Cl)s1 gave a half-life [1] of 3.1 h, a pIC50 (Cytochrome P450 1A2) of less than 3.70 and a bioavailability [2] of 92%. The Activity (Rattus norvegicus [3]) was “Non-toxic”, the Tmax [4] was 0.5 h and the pIC50 (Prothrombin) was less than 4.00. For the same compound, the 2aPTT (Plasma [5]) was 0.14 µM, the Activity (Rattus norvegicus [6]) was “Non-toxic” and the AUC(0-inf) [7] was 1530 ng·h/mL. For the same compound, the Activity (Salmonella typhimurium) was “Non-toxic”, the pIC50 (Coagulation factor VII) was less than 4.00 and the pIC50 (Cytochrome P450 2D6) was less than 3.70. The Activity (Rattus norvegicus [8]) was “Non-toxic”, the Activity (V79) was “Non-toxic” and the Activity (Rattus norvegicus [9]) was “Non-toxic”. For the same compound, the Activity (Rattus norvegicus [10]) was “Non-toxic”, the Activity (Rattus norvegicus [11]) was “Non-toxic” and the ED50 (Rattus norvegicus [12]) was 5.63 mg/kg. It also gave a pIC50 (Cytochrome P450 2C9) of 4.36, an Activity (Plasma [13]) of 0.18 µM and an AUC(0-inf) [14] of 1320 ng·h/mL. For the same compound, the pIC50 (Coagulation factor X) was 8.47, the pIC50 (Cytochrome P450 2C19) was less than 3.70 and the Activity (Rattus norvegicus [15]) was “Dose-dependent effect”. The IC50 (Trypsin) was greater than 100 µM.
